In ChEMBL document CHEMBL1138253, “Cytotoxic and apoptotic activities of novel amino analogues of boswellic acids” (2007):
The source made the active and inactive calls. The calls are words filed in the database; no cut-off is given here.

What was measured:
[1] = test system: DU-145; experiment: Cytotoxicity against human DU145 cells at 10 uM after 48 hrs; type: functional; settings: DU-145, 48 h
Outline: (§1)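 SRB growth assay. DMSO stock (1 × 10^-2 M) diluted in RPMI-1640 (2 mM glutamine, pH 7.4, 10% FCS, antibiotics). Trypsinized subconfluent cells with >97% viability (trypan blue) seeded at 10^5 cells/ml and grown 24 h, then exposed to compound 48 h at 37 °C, 5% CO2. Fixed with TCA at 4 °C for 1 h, stained with 0.4% SRB, solubilized in 0.01 M Tris pH 10.4, OD read at 540 nm. Run in triplicate; mean of three experiments.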

[2] = test system: HT-29; experiment: Cytotoxicity against human HT29 cells at 10 uM after 48 hrs; type: functional; settings: HT-29, 48 h; outline: as §1
[3] = test system: MCF7; experiment: Cytotoxicity against human MCF7 cells at 10 uM after 48 hrs; type: functional; settings: MCF7, 48 h; outline: as §1
[4] = test system: HL-60; experiment: Induction of apoptosis in human HL60 cells assessed as nucleosomal DNA fragmentation at 1 uM after 6 hrs; type: functional, cell-based
Outline: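 HL-60 cells (2 × 10^6/3 ml) exposed to 1 µM compound for 6 h, with camptothecin as positive control and DMSO vehicle in untreated controls. DNA was extracted and run on 1.8% agarose gel to look for laddering.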

[5] = Cytotoxicity against human 502713 cells at 10 uM after 48 hrs; type: functional; settings: Homo sapiens, 502713, 48 h; outline: as §1
[6] = test system: SW-620; experiment: Cytotoxicity against human SW620 cells at 10 uM after 48 hrs; type: functional; settings: SW-620, 48 h; outline: as §1
[7] = test system: DU-145; experiment: Cytotoxicity against human DU145 cells at 1 uM after 48 hrs; type: functional; settings: DU-145, 48 h; outline: as §1
[8] = Cytotoxicity against human 502713 cells at 1 uM after 48 hrs; type: functional; settings: Homo sapiens, 502713, 48 h; outline: as §1
[9] = test system: MCF7; experiment: Cytotoxicity against human MCF7 cells at 1 uM after 48 hrs; type: functional; settings: MCF7, 48 h; outline: as §1
[10] = test system: COLO 205; experiment: Cytotoxicity against human Colo205 cells at 1 uM after 48 hrs; type: functional; settings: COLO 205, 48 h; outline: as §1
[11] = test system: SW-620; experiment: Cytotoxicity against human SW620 cells at 1 uM after 48 hrs; type: functional; settings: SW-620, 48 h; outline: as §1
[12] = test system: SW-620; experiment: Cytotoxicity against human SW620 cells at 50 uM after 48 hrs; type: functional; settings: SW-620, 48 h
Outline: (§2)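 Stock 1 × 10^-2 M in DMSO, diluted in RPMI-1640 (2 mM glutamine, pH 7.4, 10% FCS, penicillin/streptomycin). Cells grown at 37 C, 5% CO2; subconfluent cells trypsinised, >97% viable by trypan blue. Seeded at 10^5 cells/ml, grown 24 h, then exposed 48 h. TCA fixation at 4 C for 1 h, sulforhodamine B staining, Tris pH 10.4 solubilisation, OD 540 nm. Triplicate; mean of three experiments.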

[13] = test system: HT-29; experiment: Cytotoxicity against human HT29 cells at 50 uM after 48 hrs; type: functional; settings: HT-29, 48 h; outline: as §2
[14] = Cytotoxicity against human 502713 cells at 50 uM after 48 hrs; type: functional; settings: Homo sapiens, 502713, 48 h; outline: as §2
[15] = test system: MCF7; experiment: Cytotoxicity against human MCF7 cells at 50 uM after 48 hrs; type: functional; settings: MCF7, 48 h; outline: as §2
[16] = test system: DU-145; experiment: Cytotoxicity against human DU145 cells at 50 uM after 48 hrs; type: functional; settings: DU-145, 48 h; outline: as §2

Row | SMILES | inhibition at 10 µM [1] | inhibition at 10 µM [2] | inhibition at 10 µM [3] | Activity [4] | inhibition at 10 µM [5] | inhibition at 10 µM [6] | inhibition at 1 µM [7] | inhibition at 1 µM [8] | inhibition at 1 µM [9] | inhibition at 1 µM [10] | inhibition at 1 µM [11] | inhibition at 50 µM [12] | inhibition at 50 µM [13] | inhibition at 50 µM [14] | inhibition at 50 µM [15] | inhibition at 50 µM [16]
1 | CC(=O)O[C@@H]1CC[C@]2(C)[C@H]3C(=O)C=C4[C@@H]5[C@@H](C)[C@H](C)CC[C@]5(C)CC[C@@]4(C)[C@]3(C)CC[C@H]2[C@@]1(C)N | 16% | 21% | 1% | Active | 55% | 72% | – | – | – | – | – | – | – | – | – | –
2 | CC(=O)O[C@@H]1CC[C@]2(C)[C@H]3CC=C4[C@@H]5[C@@H](C)[C@H](C)CC[C@]5(C)CC[C@@]4(C)[C@]3(C)CC[C@H]2[C@@]1(C)N | 92% | 44% | 10% | Active | 96% | 80% | 0% | 6% | 0% | 34% | 18% | – | – | – | – | –
3 | C[C@H]1[C@H](C)CC[C@]2(C)CC[C@]3(C)C(=CC(=O)[C@@H]4[C@@]5(C)CC[C@@H](O)[C@](C)(N)[C@@H]5CC[C@]43C)[C@H]12 | 94% | 71% | 44% | Active | 86% | 87% | 16% | 48% | 0% | 48% | 75% | – | – | – | – | –
4 | O=c1[nH]cc(F)c(=O)[nH]1 [FLUOROURACIL] | – | – | – | – | – | – | – | – | – | – | – | 41% | 36% | 25% | 20% | 31%
5 | C[C@H]1[C@H](C)CC[C@]2(C)CC[C@]3(C)C(=CC[C@@H]4[C@@]5(C)CC[C@@H](O)[C@](C)(N)[C@@H]5CC[C@]43C)[C@H]12 | 82% | 79% | 42% | Active | 99% | 73% | 3% | 35% | 0% | 30% | 45% | – | – | – | – | –
6 | CC[C@@]1(O)C(=O)OCc2c1cc1n(c2=O)Cc2cc3ccccc3nc2-1 | – | – | – | Active | – | – | – | – | – | – | – | – | – | – | – | –
7 | COc1cccc2c1C(=O)c1c(O)c3c(c(O)c1C2=O)C[C@@](O)(C(=O)CO)C[C@@H]3O[C@H]1C[C@H](N)[C@H](O)[C@H](C)O1 [DOXORUBICIN] | – | – | – | – | – | – | 56% | 5% | 74% | 62% | 36% | – | – | – | – | –
8 | COC(=O)[C@]1(C)[C@@H]2CC[C@]3(C)[C@H](C(=O)C=C4[C@@H]5[C@@H](C)[C@H](C)CC[C@]5(C)CC[C@]43C)[C@@]2(C)CC[C@@H]1O | 0% | 3% | 0% | – | 10% | 11% | – | – | – | – | – | – | – | – | – | –
9 | CCCC(=O)N[C@@]1(C)[C@@H](OC(=O)CCC)CC[C@@]2(C)[C@H]1CC[C@]1(C)[C@@H]2CC=C2[C@@H]3[C@@H](C)[C@H](C)CC[C@]3(C)CC[C@]21C | 0% | 0% | 0% | – | 14% | 21% | – | – | – | – | – | – | – | – | – | –
10 | CC(=O)O[C@H]1CC[C@@]2(C)[C@@H](CC[C@]3(C)[C@@H]2CC=C2[C@@H]4[C@@H](C)[C@H](C)CC[C@]4(C)CC[C@]23C)[C@@]1(C)C(=O)O | 0% | 17% | 15% | – | 12% | 20% | – | – | – | – | – | – | – | – | – | –
